Data as given in ChEMBL document CHEMBL4020707, “Exploring the influence of indololactone structure on selectivity for binding to the C1 domains of PKCα, PKCε, and RasGRP” (Bioorg Med Chem, 2017).

Assays:
[1] = biological target: Protein kinase C alpha type (Homo sapiens, UniProt P17252); experiment: Displacement of [20-3H]phorbol 12,13-dibutyrate from PKCalpha (unknown origin) in the presence of porcine brain phosphatidylserine by scintillation counting
Summary of the method: (§1)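 Competitive binding against bound [20-3H]PDBu with 100 μg/ml phosphatidylserine present. Each curve used six ligand concentrations, each measured in triplicate. IC50 was obtained by least-squares fit of a theoretical sigmoidal competition curve. Ki was calculated from IC50 after correcting for competition by [3H]PDBu. Values are mean ± SE of at least three independent experiments.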

Homo sapiens [2] = species on record: Homo sapiens; experiment: Selectivity index, ratio of Ki for PKCalpha (unknown origin) to Ki for RasGRP1 (unknown origin)
Homo sapiens [3] = species on record: Homo sapiens; experiment: Selectivity index, ratio of Ki for PKCepsilon (unknown origin) to Ki for RasGRP1 (unknown origin)
[4] = biological target: T1, RAS guanyl-releasing protein 1 (Homo sapiens, UniProt O95267); experiment: Displacement of [20-3H]phorbol 12,13-dibutyrate from RasGRP1 (unknown origin) in the presence of porcine brain phosphatidylserine by scintillation counting; summary of the method: as §1
T1 sequence (O95267 whole entry): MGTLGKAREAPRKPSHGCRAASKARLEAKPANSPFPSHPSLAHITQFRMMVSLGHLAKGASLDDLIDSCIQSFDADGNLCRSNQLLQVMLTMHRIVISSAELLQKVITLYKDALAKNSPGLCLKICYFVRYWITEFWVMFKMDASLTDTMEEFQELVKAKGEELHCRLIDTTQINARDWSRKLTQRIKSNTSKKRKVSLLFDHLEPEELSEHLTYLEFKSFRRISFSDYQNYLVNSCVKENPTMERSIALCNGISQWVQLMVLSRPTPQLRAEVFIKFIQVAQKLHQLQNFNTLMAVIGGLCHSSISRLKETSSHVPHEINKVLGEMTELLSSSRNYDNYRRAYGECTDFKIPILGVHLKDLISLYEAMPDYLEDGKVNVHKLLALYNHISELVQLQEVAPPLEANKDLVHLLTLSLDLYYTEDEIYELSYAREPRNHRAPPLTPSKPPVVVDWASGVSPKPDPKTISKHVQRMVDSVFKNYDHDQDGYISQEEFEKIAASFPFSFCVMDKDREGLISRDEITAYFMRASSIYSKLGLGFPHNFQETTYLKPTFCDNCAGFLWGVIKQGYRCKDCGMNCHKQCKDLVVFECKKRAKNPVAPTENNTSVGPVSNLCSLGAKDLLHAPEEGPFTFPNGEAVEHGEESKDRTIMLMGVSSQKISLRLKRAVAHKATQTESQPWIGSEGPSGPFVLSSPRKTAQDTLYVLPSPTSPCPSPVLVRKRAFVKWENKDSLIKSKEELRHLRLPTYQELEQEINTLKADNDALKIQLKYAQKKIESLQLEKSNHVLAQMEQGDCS

Homo sapiens [5] = species on record: Homo sapiens; experiment: Selectivity index, ratio of Ki for PKCalpha (unknown origin) to Ki for PKCepsilon (unknown origin)
[6] = biological target: T2, Protein kinase C epsilon type (Homo sapiens, UniProt Q02156); experiment: Displacement of [20-3H]phorbol 12,13-dibutyrate from PKCepsilon (unknown origin) in the presence of porcine brain phosphatidylserine by scintillation counting; summary of the method: as §1
T2 sequence (Q02156 whole entry): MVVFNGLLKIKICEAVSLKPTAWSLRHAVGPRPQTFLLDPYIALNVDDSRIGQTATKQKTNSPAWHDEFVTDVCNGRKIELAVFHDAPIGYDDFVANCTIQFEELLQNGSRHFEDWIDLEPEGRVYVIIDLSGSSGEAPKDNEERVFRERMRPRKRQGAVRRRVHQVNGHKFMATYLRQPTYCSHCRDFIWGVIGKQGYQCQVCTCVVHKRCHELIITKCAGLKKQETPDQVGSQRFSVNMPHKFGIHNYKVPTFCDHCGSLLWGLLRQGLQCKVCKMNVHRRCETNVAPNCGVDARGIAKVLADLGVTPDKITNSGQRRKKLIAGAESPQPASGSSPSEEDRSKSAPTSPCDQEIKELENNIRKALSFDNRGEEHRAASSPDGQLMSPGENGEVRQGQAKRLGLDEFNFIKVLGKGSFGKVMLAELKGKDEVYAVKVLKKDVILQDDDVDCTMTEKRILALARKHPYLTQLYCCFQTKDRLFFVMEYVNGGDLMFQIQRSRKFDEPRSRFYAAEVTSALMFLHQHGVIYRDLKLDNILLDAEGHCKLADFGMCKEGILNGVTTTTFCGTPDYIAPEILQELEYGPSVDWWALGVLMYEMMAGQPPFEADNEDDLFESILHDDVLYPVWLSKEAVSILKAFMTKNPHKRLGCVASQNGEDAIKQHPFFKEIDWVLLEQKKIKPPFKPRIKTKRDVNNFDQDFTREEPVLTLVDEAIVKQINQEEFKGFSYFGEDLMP

SMILES	Ki [1] [nM]	Ratio Ki (Homo sapiens [2])	Ratio Ki (Homo sapiens [3])	Ki [4] [nM]	Ratio Ki (Homo sapiens [5])	Ki [6] [nM]
CC(C)CC(C/C=C1/CC(CO)(COC(=O)c2cn(C)c3ccccc23)OC1=O)CC(C)C (stereo not drawn)	83.1	3.7	2.4	22.6	1.5	55
CC(C)CC(C/C=C1\CC(CO)(COC(=O)c2cn(C)c3ccccc23)OC1=O)CC(C)C (stereo not drawn)	73	2.3	0.87	31.3	2.7	27.3
CC(C)=C1CC(CO)(COC(=O)c2cn(C)c3ccccc23)OC1=O (stereo not drawn)	698	1.08	0.45	666	2.3	301
CCCC(/C=C1\CC(CO)(COC(=O)c2cn(C)c3ccccc23)OC1=O)CCC (stereo not drawn)	504	3.8	2.2	133	1.7	295
CCCCCCCCC/C=C1\CC(CO)(COC(=O)c2cn(C)c3ccccc23)OC1=O (stereo not drawn)	106	1.7	0.94	63.3	1.8	59.6
Cc1ccc(C#Cc2ccc(C=C3CC(CO)(COC(=O)c4cn(C)c5ccccc45)OC3=O)cc2)cc1 (stereo not drawn)	116	5.1	5.8	22.6	0.89	131
CCCC(CCC)C(=O)OCC1(CO)C/C(=C\c2cn(C)c3ccccc23)C(=O)O1 (stereo not drawn)	12.9	22	53	0.58	0.42	31
Cc1ccc(C#Cc2ccc(/C=C3\CC(CO)(COC(=O)c4cn(C)c5ccccc45)OC3=O)cc2)cc1 (stereo not drawn)	257	6.5	3	40	2.2	119
